# A selection: hits, their analogues and other compounds. The true share with any hit is near 1.6%.
# PG9 binder – binders of HIV-1 gp120 antibody PG9, primary screen, biochemical, TR-FRET | actives 0.43% (n = 360,000) | TR-FRET gp120-PG9 antibody binding | inhibition, % at 6.7 µM | HIV-1 gp120 / PG9 antibody interaction; in the data active = inhibition above about 8.5%
# NR2E3 ag-1 – NR2E3 agonists in two-hybrid cells, primary screen, cell-based, luminescence, CHO-S, Gal4-NCOR/VP16-NR2E3; Photoreceptor-specific nuclear receptor (Homo sapiens), Q9Y5X4; luciferase; inhibition of corepressor binding, % at 3.98 µM; actives 0.35% (n = 360,000);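 active = inhibition above the mean of all tested compounds plus 3 SD, cut at about 70% in these data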;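 note: 0% = DMSO with NR2E3 transfected cells and 100% = cells lacking NR2E3 construct; higher means lower luciferase signal from less NR2E3 corepressor binding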
# Rev-erbA mod – modulators of Rev-erb alpha DNA binding, primary screen, biochemical, FITC-DNA, fluorescence polarization, uHTS; activity, % at 10 µM; Rev-erbα–FITC-DNA binding, 90 min; actives 0.79% (n = 370,000);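 active = activity above about 14%, limit read from the data; passing the limit was not always enough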;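 note: 0% = DMSO wells with 35 nM protein and 100% = DMSO wells with 750 nM protein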
# PKA-R1A activ – activators of PKA-R1A holoenzyme, primary screen, biochemical, fluorescence polarization, Cy5-IP20, bovine R1A, mouse PKAc; PKA-R1A dissociation; scaled: DMSO 0%, 113 µM cGMP 100%; actives 0.083% (n = 340,000); cAMP-dependent protein kinase type I-alpha regulatory subunit (Bos taurus) + …; activation, % at 11.4 µM;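 active = percent activation above the mean of all tested compounds plus 3 SD, cut at about 19% in these data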;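 note: higher means more PKAc released from R1A so a rise in polarization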
# PKA-R2B act – activators of PKA-R2B holoenzyme, primary screen, biochemical, fluorescence polarization, Cy5-IP20, human; AID 504700, 2011; actives 0.079% (n = 340,000); PKA-R2B holoenzyme dissociation; R2B truncated from residue 108, S112A mutant; 0% DMSO only, 100% 113 µM cGMP; activation, % at 11.4 µM; cAMP-dependent protein kinase catalytic subunit beta (Homo sapiens) + cAMP-dependent …;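 active = activation above a cutoff set at the mean over all compounds plus 3 SD, cut at about 18% in these data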;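 note: higher means more holoenzyme dissociation and a rise in polarization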
# Target sequence (P31323 whole entry, looked up, other chains not shown, the tested form may be a part): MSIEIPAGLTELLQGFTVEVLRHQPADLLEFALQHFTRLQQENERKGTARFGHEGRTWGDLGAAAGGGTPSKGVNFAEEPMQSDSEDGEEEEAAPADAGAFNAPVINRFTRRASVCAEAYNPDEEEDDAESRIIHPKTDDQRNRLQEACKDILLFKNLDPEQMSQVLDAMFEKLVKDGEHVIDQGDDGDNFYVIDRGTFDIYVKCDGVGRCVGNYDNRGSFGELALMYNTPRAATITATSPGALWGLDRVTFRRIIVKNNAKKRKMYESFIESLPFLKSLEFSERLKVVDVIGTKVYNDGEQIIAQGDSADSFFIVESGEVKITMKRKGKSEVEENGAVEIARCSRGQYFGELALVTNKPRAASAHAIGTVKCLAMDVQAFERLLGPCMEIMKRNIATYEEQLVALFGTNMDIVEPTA
# NR2E3 ag-2 – inhibitors of NR2E3-RetCOR corepressor binding, primary screen, NR2E3 agonist project, biochemical, TR-FRET, GST-NR2E3, biotin-RetCOR; 1536-well; Photoreceptor-specific nuclear receptor (Homo sapiens), Q9Y5X4; AID 2300, 2010; inhibition of corepressor binding, % at 4.78 µM; actives 0.12% (n = 320,000);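 active = percent inhibition above the cutoff of mean plus 3 SD of all tested compounds, set per screening campaign, cut at about 20% in these data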;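 note: 0% = DMSO wells and 100% = biotin wells as full block of FRET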
#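 Material: NR2E3–RetCOR corepressor complex / Amount: 1.35 nM GST-NR2E3 / Medium: Tris pH 7.5 / Compound: single nominal compound dose of 4.8 µM / Incubation: 5 h at 4 °C / Technique: TR-FRET, Eu(K)-anti-GST donor, streptavidin-D2 acceptor, ex 340, em 617/671 nm / Read-out basis: percent loss of FRET ratio relative to control wells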
# Rev-erbA confirm – modulators of Rev-erb alpha DNA binding, confirmation, biochemical, FITC-DNA, fluorescence polarization, single point. shares compounds with Rev-erbA mod. AID 1259319, 2017. activation, % at 25 µM. actives 61% (n = 3,000). 90 min;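 active = activation at or above a set limit, or at least 3 SD above the negative control mean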;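 note: 0% = 35 nM protein with DMSO and 100% = 750 nM protein high control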
# RORg counter – modulation of RORgamma DNA binding, dose response, counter-screen for Rev-erb alpha modulator project, biochemical, fluorescence polarization, FITC-DNA; purified RORgamma protein-FITC-DNA binding; shares compounds with Rev-erbA mod; actives 8% (n = 910); IC50, µM; AID 1259320, 2017;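 active = Compounds whose fitted half-maximal concentration for disrupting protein-DNA binding is below 10 micromolar; the record names Rev-erb in its text, so the target is in doubt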
# * = called active by the depositor; . = no result given.
SMILES,PG9 binder,NR2E3 ag-1,Rev-erbA mod,PKA-R1A activ,PKA-R2B act,NR2E3 ag-2,Rev-erbA confirm,others
CC(=O)OCCC(CC(C)C)NC(=O)[C@H](CC(C)C)NC(=O)OCc1ccccc1 (some centres not stated),.,.,4,.,.,.,.,
COc1ccc(-c2nc3c4ccccc4ccn3c2C=O)cc1,-2,-22,53*,6,-1,-2,93*,RORg counter=>40
O=C(CN1C(=O)NC(Cc2ccccc2)C1=O)Nc1ccc(OC(F)(F)F)cc1 (configuration not stated),0,6,14*,-5,11,2,-7,
CCOC(=O)CSc1nc(N)c(C#N)c(-c2ccc(OCC)cc2)c1C#N,12*,-4,56*,-7,-5,5,29*,
Cc1ccc(NC(=S)/N=C(\N)Nc2nc(C)c3cc(C)c(C)cc3n2)cc1C,-2,-13,27*,-6,-10,-1,-1,
Cc1cccc(C)c1OCc1cc(C(=O)N2CCN(C3CCCC3)CC2)no1,-2,-59,-6,7,-1,9,.,
Cc1cc2c(s1)c1cnn(Cc3c(Cl)ccc(C)c3F)c(=O)c1n2C,.,.,233*,.,.,.,81*,RORg counter=>40
c1ccc(-c2c[nH]c3cccc(-c4cc5ccccc5o4)c23)cc1,.,.,0,.,.,.,.,
COc1cccc(NC(=O)Nc2nc(SC)ns2)c1,-2,-118,3,-7,-4,0,.,
CC(=O)c1ccc(N2CCN(C(=S)Nc3cccc(F)c3)CC2)cc1,1,-9,29*,0,2,0,18*,
COC(=O)c1c(NC(=O)C2(C)Cc3ccccc3C(=O)O2)sc2c1CCCC2 (configuration not stated),0,16,5,-1,-15,1,.,
O=C(OCc1cn(Cc2cccc(F)c2)nn1)N1CCCCC1,.,.,4,.,.,.,.,
C[C@@H]1COc2cc(N3CCCCC3)ccc2S(=O)(=O)N1,-1,.,4,.,.,.,.,
CC(=O)Nc1ccc(S(=O)(=O)NCCC(=O)Nc2ccc(C)c(Cl)c2)cc1,-1,11,-4,-24,4,0,.,
CCCn1c(=S)[nH]c2cc(C(=O)NCc3ccccc3OC)ccc2c1=O,5,-14,36*,1,-10,.,27*,
CC(C)(C)c1ccc(-c2nnc(SCc3ccccc3)n2Cc2ccco2)cc1,.,.,-2,.,.,.,.,
CCOC(=O)[C@]12CCCCC/C=C\1N(Cc1ccc(OC)cc1)C(=O)[C@H]2CC(=O)NCC1CCCCC1,.,.,8,.,.,.,.,
O=S(=O)(c1ccc2nc(N3CCN(c4ccccc4)CC3)ccc2c1)N1CCCCC1,0,10,83*,4,0,0,56*,RORg counter=>40
CCOc1ccc2nc(N/C(N)=N/C(=S)Nc3cccc(C)c3)nc(C)c2c1,0,-30,35*,-2,-16,5,37*,RORg counter=>40
COc1ccc(-c2cc(C(F)(F)F)c(C#N)c(SCC(=O)Nc3ccc(C)cc3)n2)cc1,0,-13,83*,-5,-5,2,32*,
Cc1ccc(-c2nc3ccc(Br)cn3c2Cc2cccc(Cl)c2)cc1,4,-21,19*,.,.,.,10,
C=c1[nH]cc(C(C)c2c(C)n(C)c3ccccc23)/c1=C/C (configuration not stated),.,.,4,.,.,.,.,
Cc1ccccc1C(=O)N1CCC(Oc2cccnc2)CC1,.,.,2,.,.,.,.,
CN(CCO)c1ccc(C=NNc2ccc([N+](=O)[O-])cc2S(=O)(=O)Nc2ccccc2C(=O)O)cc1,-2,5,21*,.,.,.,4,
Cc1cccc(OCC(C)CN2CCC(C(O)(c3ccccc3)c3ccccc3)CC2)c1 (configuration not stated),.,.,0,.,.,.,.,
SMILES,PG9 binder,NR2E3 ag-1,Rev-erbA mod,PKA-R1A activ,PKA-R2B act,NR2E3 ag-2,Rev-erbA confirm,others
CC(C)(C)NC(=O)c1cc2c(ccc3ccccc32)oc1=O,0,2,37*,-4,6,0,25*,
O=[N+]([O-])c1ccc(-c2nc(Nc3cccc(O)c3)c3ccccc3n2)cc1,0,-10,28*,-4,-4,-2,3,
C=CCn1c(SCCNC(C)=O)nc2cc(-c3ccccc3)sc2c1=O,1,10,49*,-3,-3,2,54*,RORg counter=>40
CCOC(=O)c1sc(NC(=S)NC(=O)C2CCCC2)cc1C,2,-18,70*,-1,3,8,40*,RORg counter=>40
CC(NCc1ccco1)C(=O)N1CCN(c2ccc(F)cc2)CC1 (configuration not stated),.,.,-4,.,.,.,.,
CCN(CC(=O)Nc1ccccc1C(F)(F)F)C(=O)CCc1nc2sc3c(c2c(=O)[nH]1)CCCC3,5,-8,20*,-11,-14,0,0,
COc1cccc(/C=C2\SC(=S)N(CCCC(=O)Nc3ccc(C(=O)O)cc3)C2=O)c1,-4,19,0,-10,-8,0,.,
COc1cc(-c2ccc3oc(-c4ccsc4)cc(=O)c3c2)cc(OC)c1OC,-1,9,-2,3,-3,.,.,
CCOC(=O)c1ccc(-c2ccc3oc(-c4ccsc4)cc(=O)c3c2)cc1F,-1,5,58*,-14,2,.,12,
N#Cc1cccc(Cn2ccc3ccc(-c4ccc5ccn(Cc6cccc(C#N)c6)c5c4)cc32)c1,.,.,59*,.,.,.,38*,RORg counter=2.5*
CN1Cc2nnn(CC3CCCCC3)c2-c2ccccc2S1(=O)=O,.,.,-5,.,.,.,.,
O=C(CCn1c(=O)c2cccn2c2cccnc21)NCc1cccc(Cl)c1,-2,-25,64*,-11,-1,0,64*,RORg counter=4.3*
CCOC(=O)c1nn(-c2ccc(F)cc2)c(=O)cc1OCC(=O)Nc1cccc(C)c1,11*,20,101*,-6,1,2,93*,RORg counter=>40
